Experimental findings from ChEMBL document CHEMBL2203076, “Kandenols A-E, eudesmenes from an endophytic Streptomyces sp. of the mangrove tree Kandelia candel” (2012) are described below.

Values after ≈ are worked out from the molar mass of the structure shown.

Format in all cases: functional
In one assay the test system is Enterococcus faecalis. The assay can be described thus: Antimicrobial activity against vancomycin-resistant Enterococcus faecalis 1528 R10 by broth microdilution method. The method, boiled down:
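MIC read-out by standard broth microdilution against E. faecalis 1528 R10, run in the same panel as Bacillus subtilis ATCC 6633 and Mycobacterium vaccae IMET 10670.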
On the technique in general: Dilution methods test growth across graded concentrations, often in twofold steps.

The subject of another assay is Bacillus subtilis. The assay can be described thus: Antimicrobial activity against Bacillus subtilis ATCC 6633 by broth microdilution method.
A further assay relates to Mycolicibacterium vaccae. Put plainly: Antimicrobial activity against Mycobacterium vaccae ATCC IMET 10670 by broth microdilution method.

Consider `CC1=CC(=O)C[C@]2(C)C[C@@H](O)[C@H](C(C)(C)O)C[C@@]12O` (relative stereo) [KANDENOL B], for which the MIC in the assay on Enterococcus faecalis is > 100 µg/mL; with Bacillus subtilis, 50 µg/mL (≈ 186 µM); in the assay with Mycolicibacterium vaccae, 12.5 µg/mL (≈ 46.6 µM).
On the same counts, the results for `O=C(O)c1cn(C2CC2)c2cc(N3CCNCC3)c(F)cc2c1=O` [CIPROFLOXACIN] are 0.78 µg/mL (≈ 2.35 µM), < 0.05 µg/mL and 0.1 µg/mL (≈ 0.302 µM).
With `CC1=CC(=O)C[C@]2(C)C[C@@H](O)[C@H](C(C)(C)O)C[C@@]12OO` [KANDENOL C], the MIC in the assay on Enterococcus faecalis is > 100 µg/mL; in the assay with Bacillus subtilis, > 100 µg/mL; against Mycolicibacterium vaccae it was 12.5 µg/mL (≈ 44 µM).
For `CC1=CC(=O)C[C@]2(C)C[C@@H](O)[C@@H]3C[C@@]12OC3(C)C` [KANDENOL E], the MIC against Enterococcus faecalis is > 100 µg/mL; in the assay with Bacillus subtilis, 50 µg/mL (≈ 200 µM); against Mycolicibacterium vaccae, 12.5 µg/mL (≈ 49.9 µM).
On to `CC1=CC(=O)C[C@]2(C)C[C@@H](O)[C@H](C(C)(C)O)C[C@@H]12` (relative stereo) [KANDENOL A], for which the minimal inhibitory concentration (MIC) is > 100 µg/mL in the assay with Enterococcus faecalis, 50 µg/mL (≈ 198 µM) in the assay with Bacillus subtilis and 12.5 µg/mL (≈ 49.5 µM) in the assay on Mycolicibacterium vaccae.
On the same counts, the results for `CC1=CC(=O)C[C@]2(C)CC[C@H](C(C)(C)O)C[C@@]12OO` [KANDENOL D] are > 100 µg/mL, 50 µg/mL (≈ 186 µM) and 25 µg/mL (≈ 93.2 µM).

Usually MIC stands for the lowest concentration found to suppress growth.
